Active and inactive are the calls of the source. No cut-off for these calls is given here.
Tests used:
[1] = Cytotoxicity against Balb/c mouse peritoneal macrophages after 24 hrs by MTT assay; type: cell-based; settings: Peritoneal macrophage cell
Outline: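 Thioglycolate-elicited peritoneal macrophages (3 mL of 3% given i.p., harvested 3 days later by PBS pH 7.2 lavage). Cells in RPMI 1640 with 5% FCS, antibiotics and mercaptoethanol, stock suspension at 5 × 10^6 cells/mL. Mixed 1:1 with test solution, 24 h at 37 °C, 7.5% CO2. MTT added for 3 h, formazan dissolved in 2-propanol, OD read at 590 nm versus RPMI-only control. Triplicate.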

Leishmania amazonensis [2] = assay: Antileishmanial activity against Leishmania amazonensis MPRO/BR/1972/M1841-LV-79 after 72 hrs by MTT assay; type: functional, organism-based; settings: MPRO/BR/1972/M1841-LV-79, 72 h
Outline: (§1)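 Promastigotes from 4-day-old LIT cultures (10% heat-inactivated FCS), seeded at 8 × 10^6 parasites/mL. Compounds dissolved in DMSO, tested at 10 concentrations from 100 to 0.098 μg/mL. 72 h at 28 °C. MTT-PMS added, 75 min in dark at 28 °C, then 10% SDS for 30 min at room temperature. Absorbance read at 490 nm. Triplicate per concentration, IC50 from percentage cytotoxicity. Pentamidine isothionate was the reference drug.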

Trypanosoma cruzi [3] = assay: Antitrypanosomal activity against epimastigotes of Trypanosoma cruzi after 72 hrs by MTT assay; type: functional, organism-based
Outline: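 Y-strain epimastigotes grown axenically at 28 °C in LIT with 10% FCS, harvested at 7 days (exponential phase). Test wells held 1 × 10^7 parasites/mL. Compounds from DMSO stock at 10 concentrations spanning 100–0.098 μg/mL. 72 h at 28 °C. MTT-PMS added, 75 min in dark, then 10% SDS for 30 min. Read at 595 nm, triplicate. Benznidazole served as reference.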

Leishmania chagasi [4] = assay: Antileishmanial activity against Leishmania chagasi MHOM/BR/1974/PP75 after 72 hrs by MTT assay; type: functional, organism-based; settings: MHOM/BR/1974/PP75, 72 h; outline: as §1
[5] = Selectivity index, ratio of IC50 for Balb/c mouse peritoneal macrophages to IC50 for epimastigotes of Trypanosoma cruzi
Outline: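 Ratio of IC50 in Balb/c peritoneal macrophages (24 h MTT) to IC50 against T. cruzi Y-strain epimastigotes (72 h MTT, 28 °C).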

Trypanosoma cruzi [6] = assay: Antitrypanosomal activity against epimastigotes of Trypanosoma cruzi at 100 uM after 72 hrs by MTT assay; type: functional, organism-based
Leishmania chagasi [7] = assay: Antileishmanial activity against Leishmania chagasi MHOM/BR/1974/PP75 at 100 uM after 72 hrs by MTT assay; type: functional, organism-based
Leishmania amazonensis [8] = assay: Antileishmanial activity against Leishmania amazonensis MPRO/BR/1972/M1841-LV-79 at 100 uM after 72 hrs by MTT assay; type: functional, organism-based

Row | Compound | IC50 (Trypanosoma cruzi [3]) [µM] | IC50 [1] [µM] | IC50 (Leishmania amazonensis [2]) [µM] | IC50 (Leishmania chagasi [4]) [µM] | Ratio IC50 [5] | Activity (Trypanosoma cruzi [6]) | Activity (Leishmania chagasi [7]) | Activity (Leishmania amazonensis [8])
1 | CC(=O)OC[C@]12[C@H](OC(C)=O)[C@H](OC(C)=O)[C@@H]3[C@@H](OC(C)=O)[C@@]14O[C@@]3(C)COC(=O)c1cccnc1C(C)C(C)C(=O)O[C@@H]([C@H](OC(C)=O)[C@@H]2OC(=O)c1ccccc1)[C@]4(C)O (stereo partly specified) | – | – | – | – | – | inactive | inactive | inactive
2 | N=C(N)c1ccc(OCCCCCOc2ccc(C(=N)N)cc2)cc1 [PENTAMIDINE] | – | – | 7 | 5.1 | – | – | – | –
3 | CC(=O)OC[C@]12[C@H](OC(C)=O)[C@@H](OC(=O)c3ccccc3)[C@@H]3[C@@H](OC(C)=O)[C@@]14O[C@@]3(C)COC(=O)c1cccnc1CCC(C)C(=O)O[C@@H]([C@H](OC(C)=O)[C@@H]2OC(C)=O)[C@]4(C)O (stereo partly specified) | – | – | – | – | – | inactive | inactive | inactive

The next lines start with results.

Row | IC50 (Trypanosoma cruzi [3]) [µM] | Compound | IC50 [1] [µM] | IC50 (Leishmania amazonensis [2]) [µM] | IC50 (Leishmania chagasi [4]) [µM] | Ratio IC50 [5] | Activity (Trypanosoma cruzi [6]) | Activity (Leishmania chagasi [7]) | Activity (Leishmania amazonensis [8])
4 | 41.9 | CC(=O)OC[C@]12[C@H](OC(C)=O)[C@@H](OC(=O)c3ccccc3)[C@@H]3[C@@H](OC(C)=O)[C@@]14O[C@@]3(C)COC(=O)c1cccnc1[C@@H](C)[C@H](C)C(=O)O[C@@H]([C@H](OC(C)=O)[C@@H]2OC(C)=O)[C@]4(C)O | 1850 | > 100 | 1.4 | 44 | – | – | –
5 | 42.7 | O=C(Cn1ccnc1[N+](=O)[O-])NCc1ccccc1 [BENZNIDAZOLE] | 1140 | – | – | 26.7 | – | – | –
6 | 27.7 | CC(=O)OC[C@]12[C@H](OC(C)=O)[C@@H](OC(=O)c3ccccc3)[C@@H]3[C@@H](O)[C@@]14O[C@@]3(C)COC(=O)c1cccnc1[C@@H](C)[C@H](C)C(=O)O[C@@H]([C@H](OC(C)=O)[C@@H]2OC(C)=O)[C@]4(C)O [ILICIFOLIUNINE A] | 1280 | > 100 | > 100 | 46.2 | – | – | –

Source: ChEMBL document CHEMBL2046375, “Antiprotozoal sesquiterpene pyridine alkaloids from Maytenus ilicifolia” (J Nat Prod, 2012)
